Source: ChEMBL document CHEMBL1154042, “2-Oxoamide inhibitors of phospholipase A2 activity and cellular arachidonate release based on dipeptides and pseudodipeptides” (Bioorg Med Chem, 2009)

Tests used:
RAW264.7 [1] = assay: Antiinflammatory activity in mouse RAW264.7 cells assessed as inhibition of Kdo2 lipid-A-stimulated arachidonic acid release after 1 hr; type: functional, cell-based; details: RAW264.7, 1 h
Summary of the method: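 RAW 264.7 macrophages grown in DMEM with 10% FBS, 2 mM glutamine, penicillin/streptomycin and non-essential amino acids at 37 °C, 5% CO2. Plated at 2 × 10^6 cells per well, adhered overnight. Inhibitor added 30 min before Kdo2-Lipid A, supernatants taken 1 h after stimulation. AA extracted and quantitated by HPLC-MS, normalized to pmol per million cells by DNA quantitation. IC50 = concentration giving half of the maximal inhibition seen.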

RAW264.7 [2] = assay: Antiinflammatory activity in mouse RAW264.7 cells assessed as inhibition of Kdo2 lipid-A-stimulated arachidonic acid release at 25 uM for 1 hr; type: functional; details: for inhibition at 25 µM: RAW264.7, 1 h
Summary of the method: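 RAW 264.7 macrophages plated at 2 × 10^6 cells per well and left to adhere overnight. Preincubated 30 min with 25 μM inhibitor, then stimulated with Kdo2-Lipid A. Supernatants collected 1 h later. AA extracted and measured by HPLC-MS, normalized to pmol AA per million cells via DNA quantitation.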

[3] = molecular target: T1, Cytosolic phospholipase A2 (Homo sapiens) (UniProt P47712); assay: Inhibition of human group-4A cPLA2 at 0.091 mole fraction by mixed micellar assay
T1 sequence (whole entry): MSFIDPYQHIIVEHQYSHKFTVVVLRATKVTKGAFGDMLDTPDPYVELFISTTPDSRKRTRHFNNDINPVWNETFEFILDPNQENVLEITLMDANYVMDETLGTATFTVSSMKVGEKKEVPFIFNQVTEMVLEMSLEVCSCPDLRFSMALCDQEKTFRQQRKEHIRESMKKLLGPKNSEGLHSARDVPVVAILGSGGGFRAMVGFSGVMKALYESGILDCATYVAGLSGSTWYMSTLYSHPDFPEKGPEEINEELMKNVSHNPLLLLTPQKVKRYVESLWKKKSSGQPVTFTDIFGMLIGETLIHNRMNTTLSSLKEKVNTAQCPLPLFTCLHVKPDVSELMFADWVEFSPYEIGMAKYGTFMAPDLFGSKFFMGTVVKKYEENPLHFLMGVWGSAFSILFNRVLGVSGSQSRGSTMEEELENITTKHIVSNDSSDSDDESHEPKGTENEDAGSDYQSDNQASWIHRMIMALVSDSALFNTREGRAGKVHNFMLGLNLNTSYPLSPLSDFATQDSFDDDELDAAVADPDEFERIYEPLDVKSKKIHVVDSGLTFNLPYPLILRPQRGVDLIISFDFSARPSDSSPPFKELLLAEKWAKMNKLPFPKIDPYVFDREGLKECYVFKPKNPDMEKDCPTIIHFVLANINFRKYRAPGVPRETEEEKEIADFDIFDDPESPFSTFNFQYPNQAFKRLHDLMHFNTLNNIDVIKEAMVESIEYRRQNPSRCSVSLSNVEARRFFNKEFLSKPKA
Summary of the method: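 Modified Dole assay, single point at 0.091 mole fraction inhibitor. Mixed micelles: 400 μM Triton X-100, 97 μM PAPC, 1.8 μM 14C-PAPC, 3 μM PIP2. Buffer: 100 mM HEPES pH 7.5, 90 μM CaCl2, 2 mM DTT, 0.1 mg/ml BSA. Percent inhibition reported.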

[4] = molecular target: T2, 85/88 kDa calcium-independent phospholipase A2 (Homo sapiens) (UniProt O60733); assay: Inhibition of human group-6A iPLA2 at 0.091 mole fraction by mixed micellar assay
T2 sequence (whole entry): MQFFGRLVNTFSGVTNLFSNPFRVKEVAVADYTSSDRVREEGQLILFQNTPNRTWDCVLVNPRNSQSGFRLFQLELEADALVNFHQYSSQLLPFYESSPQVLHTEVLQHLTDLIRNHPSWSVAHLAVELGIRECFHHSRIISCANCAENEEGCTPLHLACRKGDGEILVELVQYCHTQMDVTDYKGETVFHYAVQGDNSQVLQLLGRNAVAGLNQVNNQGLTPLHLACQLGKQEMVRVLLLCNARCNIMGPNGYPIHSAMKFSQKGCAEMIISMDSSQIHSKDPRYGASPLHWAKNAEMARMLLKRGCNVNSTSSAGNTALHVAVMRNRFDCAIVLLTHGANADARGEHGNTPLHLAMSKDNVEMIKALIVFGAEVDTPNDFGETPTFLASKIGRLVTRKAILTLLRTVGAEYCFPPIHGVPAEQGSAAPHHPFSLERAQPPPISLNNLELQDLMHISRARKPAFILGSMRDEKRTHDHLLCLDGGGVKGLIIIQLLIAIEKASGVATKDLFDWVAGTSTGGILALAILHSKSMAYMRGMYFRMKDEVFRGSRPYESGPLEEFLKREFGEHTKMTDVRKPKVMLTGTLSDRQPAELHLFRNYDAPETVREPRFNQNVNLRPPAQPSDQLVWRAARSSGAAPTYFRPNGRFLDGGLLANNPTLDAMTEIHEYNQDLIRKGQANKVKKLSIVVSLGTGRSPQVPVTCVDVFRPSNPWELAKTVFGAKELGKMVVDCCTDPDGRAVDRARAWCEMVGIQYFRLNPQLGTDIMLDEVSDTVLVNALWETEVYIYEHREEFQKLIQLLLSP
Summary of the method: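 Modified Dole assay, percent inhibition at 0.091 mole fraction inhibitor. Micelles were either 400 μM Triton X-100, 99 μM DPPC, 1.5 μM 14C-DPPC in 200 mM HEPES pH 7.0, 1 mM ATP, 2 mM DTT, 0.1 mg/ml BSA, or 400 μM Triton X-100, 98.3 μM PAPC, 1.7 μM 14C-PAPC in 100 mM HEPES pH 7.5, 2 mM ATP, 4 mM DTT.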

[5] = molecular target: T3, Phospholipase A2 group V (Homo sapiens) (UniProt P39877); assay: Inhibition of human group-5 sPLA2 at 0.091 mole fraction by mixed micellar assay
T3 sequence (whole entry): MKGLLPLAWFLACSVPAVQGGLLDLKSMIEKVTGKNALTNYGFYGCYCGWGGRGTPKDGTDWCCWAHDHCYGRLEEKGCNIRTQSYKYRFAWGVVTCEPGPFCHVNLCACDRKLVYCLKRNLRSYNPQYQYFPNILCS
Summary of the method: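 Radiometric modified Dole assay screening at 0.091 mole fraction inhibitor, giving percent inhibition. Mixed micelles of 400 μM Triton X-100, 99 μM DPPC and 1.5 μM 14C-DPPC in 50 mM Tris pH 8.0 with 5 mM CaCl2.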

Row | SMILES | inhibition [3] | inhibition [4] | inhibition [5] | inhibition at 25 µM (RAW264.7 [2]) | other results
1 | CCCCCCCCCCCCCCC(=O)C(=O)NCCCC(=O)O | – | – | – | 27% | IC50 (RAW264.7 [1]): 25 µM
2 | CCCCCCCCCCCCCCC(=O)C(=O)NCCCC(=O)CO | > 90% | < 25% | – | – | –
3 | CCCCCCCCCCC(=O)C(=O)N[C@@H](CCC(=O)OC)COC(=O)NCCCCCCCC | – | – | – | – | Activity (RAW264.7 [2]): Toxic
4 | CCCCCCCCCCCCCCC(=O)C(=O)NCCC(=O)OC(C)(C)C | – | – | – | – | Activity (RAW264.7 [2]): Toxic
5 | CCCCCCCCCCCCCCC(=O)C(=O)N[C@H](CCC(=O)O)CC(C)C | – | – | – | 6% | IC50 (RAW264.7 [1]): 25 µM
6 | CCCCCCCCCCCCCCC(=O)C(=O)NCC(=O)OC | – | – | – | 68% | –
7 | CCCCCCCCCCCCCCC(=O)C(=O)N[C@@H](CCCC)CCC(=O)OC | – | – | – | – | Activity (RAW264.7 [2]): Toxic
8 | CCCCCCCCCCCCCCC(=O)C(=O)NCCCCC(=O)OC(C)(C)C | – | – | – | 59% | –
9 | CCCCCCCCCCCCCCC(=O)C(=O)N[C@@H](CCCC)CCCC(=O)O | – | – | – | 30% | IC50 (RAW264.7 [1]): 7 µM
10 | CCCCCCCCCCCCCCC(=O)C(=O)N[C@H](/C=C/C=C/C(=O)O)CCCC | – | – | – | 74% | –
11 | CCCCCCCCCCCCCCC(=O)C(=O)N[C@@H](CCCC)CCC(=O)O | – | – | – | 30% | IC50 (RAW264.7 [1]): 25 µM
12 | CCCCCCCCCCCCCCC(=O)C(=O)N[C@H](/C=C/C(=O)OCC)CCCC | – | – | – | 11% | –
13 | CCCCCCCCCCCCCCC(=O)C(=O)N[C@H](/C=C/C(=O)OC)CCCC | – | – | – | – | Activity (RAW264.7 [2]): Toxic
14 | CCCCCCCCCCCCCCC(=O)C(=O)N[C@H](/C=C/C(=O)O)CCCC | – | – | – | 16% | IC50 (RAW264.7 [1]): 25 µM
15 | CCCCCCCCCCCCCCC(=O)C(=O)NCCCC(=O)COCC | > 90% | > 90% | – | – | –
16 | CCCCCCCCCCC(=O)C(=O)N[C@@H](CCCC)CCC(=O)O | – | – | – | 62% | IC50 (RAW264.7 [1]): 10 µM
17 | CCCCCCCCCCC(=O)C(=O)N[C@@H](CCCC)C(=O)O | – | – | – | 79% | –
18 | CCCCCCCCCCCCCCC(=O)C(=O)NCCCC(=O)OCC | – | – | – | – | Activity (RAW264.7 [2]): Toxic
19 | CCCCCCCCCCCCCC(=O)C(=O)N[C@@H](CCCC)CCCCC(=O)O | – | – | – | – | Activity (RAW264.7 [2]): Toxic
20 | CCCCCCCCCCCCCCC(=O)C(=O)N[C@H](C(=O)NCC(=O)OC)C(C)C | 25% | < 25% | < 25% | – | –
21 | CCCCCCCCCCCCCCC(=O)C(=O)N[C@@H](CCCC)COCC(=O)OC(C)(C)C | 44% | 81% | 57% | – | –
22 | CCCCCCCCCCCCCCC(=O)C(=O)NCCCC(=O)N(C)S(=O)(=O)c1ccc(C)cc1 | – | – | – | – | Activity (RAW264.7 [2]): Toxic
23 | CCCCCCCCCCCCCCC(=O)C(=O)N[C@H](C(=O)NCC(=O)O)C(C)C | > 90% | < 25% | < 25% | – | –
24 | CCCCCCCCCCCCCCC(=O)C(=O)N[C@@H](C)CCC(=O)OC(C)(C)C | – | – | – | – | Activity (RAW264.7 [2]): Toxic
25 | CCCCCCCCCCCCCCC(=O)C(=O)N[C@H](C(=O)NCC(=O)OC(C)(C)C)C(C)C | > 90% | > 90% | 78% | 30% | –

Continued, in another order:

Row | inhibition [3] | inhibition [4] | inhibition [5] | SMILES | inhibition at 25 µM (RAW264.7 [2]) | other results
26 | 72% | > 90% | 59% | CCCCCCCCCCCCCCC(=O)C(=O)N[C@@H](CCCC)C(=O)NCC(=O)OC(C)(C)C | – | –
27 | 73% | > 90% | 63% | CCCCCCCCCCCCCCC(=O)C(=O)N[C@@H](CCCC)C(=O)NCC(=O)OCC | – | –
28 | 52% | > 90% | 81% | CCCCCCCCCCCCCCC(=O)C(=O)N[C@@H](CCCC)COCC(=O)OCC | – | –
29 | > 90% | > 90% | 65% | CCCCCCCCCCCCCCC(=O)C(=O)N[C@@H](CCCC)C(=O)NCC(=O)OC | – | –
30 | > 90% | < 25% | < 25% | CCCCCCCCCCCCCCC(=O)C(=O)N[C@@H](CCCC)COCC(=O)O | – | IC50 (RAW264.7 [1]): 2 µM
31 | > 90% | < 25% | < 25% | CCCCCCCCCCCCCCC(=O)C(=O)N[C@@H](CCCC)C(=O)NCC(=O)O | – | –
